The values that follow come from ChEMBL document CHEMBL2384958, “Potential of lichen secondary metabolites against Plasmodium liver stage parasites with FAS-II as the potential target” (J Nat Prod, 2013).

What is called IC50 is the midpoint of a concentration-inhibition curve. Broadly, the MIC is the least concentration at which growth counts as inhibited.

Values after ≈ are worked out from the molar mass of the structure shown. Active and inactive are the calls of the source. No cut-off for these calls is given here.

Series [1] is described as follows: Inhibition of Staphylococcus aureus FabI using dodecenoyl ACP at pH 7.8.
Series [2] is described as follows: Inhibition of Plasmodium falciparum FabI using crotonoyl-CoA as substrate preincubated for 10 mins prior to substrate addition.
In a further series the test system is KB. Kind of series: Cytotoxicity against human KB cells after 72 hrs by Alamar Blue assay. It counts as functional, cell-based. On the technique in general: The colour change of resazurin is a common sign of viable cells or microbes.
The species entered for series [3] is Danio rerio. Kind of series: Hepatotoxicity in zebrafish larva expressing fabp10a:DsRed2 assessed as reduction in liver size at 60.2 uM measured at 6 days postfertilization by fluorescence microscopic analysis. It counts as toxicity, organism-based. Conditions: in vivo, 144 h. The method in brief:
(§1)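 Transgenic fabp10a:DsRed2 zebrafish were raised at 28.5 °C on a 14 h light/10 h dark cycle. Larvae were sorted at 3 dpf for liver fluorescence and exposed to compounds at 10 per well, with 1% DMSO controls. General and heart toxicity were checked at 4 dpf, dosing went up to the maximum-tolerated concentration, and five liver phenotypes were scored at 6 dpf by fluorescence microscopy.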

The subject of series [4] is Plasmodium berghei. Nature of the series: Antiplasmodial activity against liver stage of Plasmodium berghei ANKA expressing GFP infected in human Huh7.5 cells assessed as decrease in size at 10 uM after 48 hrs by immunofluorescence analysis. Type of series: functional, organism-based. Particulars: Huh-7. Summed up: (§2)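 HuH7.5 cells (50 000/well, chambered slides) were infected with 33 000 freshly dissected P. berghei GFP sporozoites and incubated 48 h with compound or 0.1% DMSO. Cells were fixed in 10% neutral buffered formalin and stained with mouse anti-Plasmodium HSP70 (FITC) plus Hoechst. Parasite size was imaged by fluorescence microscopy with a 40× objective.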

The nature of series [5]: Inhibition of Plasmodium falciparum FabZ using crotonoyl-CoA as substrate preincubated for 10 mins prior to substrate addition.
A further series relates to Plasmodium falciparum. Kind of series: Antiplasmodial activity against blood stage of chloroquine and pyrimethamine-resistant Plasmodium falciparum K1 after 48 hrs by [3H]-hypoxanthine incorporation assay. Type of series: functional, organism-based. The method in brief: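 0.4% parasitemia in assay medium with 15 μM hypoxanthine; compounds incubated 48 h before 3H-hypoxanthine added; run in duplicate.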

Series [6] addresses T1, Enoyl-[acyl-carrier-protein] reductase [NADH] FabI (Escherichia coli K-12, UniProt P0AEK4).
T1 sequence (P0AEK4 whole entry): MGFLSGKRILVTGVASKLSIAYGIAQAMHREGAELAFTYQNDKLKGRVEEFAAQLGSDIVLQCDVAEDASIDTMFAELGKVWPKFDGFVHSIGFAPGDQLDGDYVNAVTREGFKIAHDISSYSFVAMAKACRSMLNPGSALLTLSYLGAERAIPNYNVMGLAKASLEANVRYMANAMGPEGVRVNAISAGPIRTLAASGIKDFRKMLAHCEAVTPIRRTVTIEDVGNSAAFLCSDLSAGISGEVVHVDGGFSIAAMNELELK
Nature of the series: Inhibition of Escherichia coli FabI using 2-dodecenoyl-CoA as substrate at pH 8.

A further series has as its system Escherichia coli. Kind of series: Antibacterial activity against Escherichia coli ATCC 8739. It counts as functional, organism-based. Particulars: ATCC 8739, ATCC 8739. Summed up: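 E. coli ATCC 8739 whole cells tested in triplicate by a previously reported method. Compounds were fully solubilized beforehand, with brief agitation or sonication used for DMSO solutions at high test concentrations (>120 μM).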

The species entered for series [7] is Danio rerio. Kind of series: Toxicity in zebrafish larva measured at 4 days postfertilization. It counts as organism-based. Conditions: in vivo, 96 h. Summed up: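 Transgenic fabp10a:DsRed2 larvae raised at 28.5 °C (14 h light/10 h dark), sorted for liver fluorescence at 3 dpf and exposed to compounds, 10 larvae per well; general and heart toxicity checked at 4 dpf to set maximum-tolerated concentration.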

The nature of series [8]: Cytotoxicity against human Huh7.5 cells after 24 hrs by Cell-titerGlo luminescence assay. Type of series: cell-based. Particulars: Huh-7, 24 h. Summed up: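 HuH7.5 human hepatoma cells (30 000/well) in advanced DMEM complete medium were exposed to compounds for 24 h, or to 0.1% DMSO as reference. Viability was read by CellTiter-Glo luminescence.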
A short description of series [9]: Inhibition of Plasmodium falciparum FabG using acetoacetyl-CoA as substrate.
Series [10] deals with Plasmodium berghei. Kind of series: Antiplasmodial activity against liver stage of Plasmodium berghei ANKA expressing GFP infected in human Huh7.5 cells assessed as reduction in PB18S gene expression after 48 hrs by qRT-PCR analysis. Conditions: Huh-7, 48 h. It counts as functional, organism-based. The method in brief:
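HuH7.5 cells infected with freshly dissected P. berghei GFP sporozoites (30 000 per 60 000 cells); 48 h culture with compounds (10 to 100 μM) at 37 °C, media changed every 24 h. Total RNA extracted, DNase treated; PB18S expression normalized to DMSO controls; IC50 estimated; atovaquone positive control.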
(Real-time PCR tracks product formation cycle by cycle.)

The species named for series [11] is Danio rerio. Kind of series: Hepatotoxicity in zebrafish larva expressing fabp10a:DsRed2 assessed as change in liver size at 3.6 to 60.2 uM measured at 6 days postfertilization by fluorescence microscopic analysis relative to control. It counts as toxicity, organism-based. Conditions: in vivo, 144 h. Summed up:
as §1

In the next series the test system is Staphylococcus aureus. Nature of the series: Antibacterial activity against Staphylococcus aureus ATCC 6538. It counts as functional. Summed up: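 S. aureus ATCC 6538 whole cells tested in triplicate by a previously reported method. Compounds were fully solubilized beforehand, with brief agitation or sonication for high test concentrations (>120 μM) in DMSO.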

The species entered for series [12] is Danio rerio. Kind of series: Hepatotoxicity in zebrafish larva expressing fabp10a:DsRed2 assessed as enlargement of liver at 15.5 uM measured at 6 days postfertilization by fluorescence microscopic analysis. Type of series: toxicity, organism-based. Particulars: in vivo, 144 h. Summed up: as §1
The species entered for series [13] is Danio rerio. Nature of the series: Hepatotoxicity in zebrafish larva expressing fabp10a:DsRed2 assessed as change in liver size at 0.3 uM measured at 6 days postfertilization by fluorescence microscopic analysis. Type of series: toxicity, organism-based. Conditions: in vivo, 144 h. The method in brief:
as §1

Series [14] has as its system Plasmodium berghei. Kind of series: Antiplasmodial activity against liver stage of Plasmodium berghei ANKA expressing GFP infected in human Huh7.5 cells assessed as decrease in size at 1 uM after 48 hrs by immunofluorescence analysis. Type of series: functional, organism-based. Particulars: Huh-7. Summed up: as §2
Series [15] can be described thus: Inhibition of Mycobacterium tuberculosis FabI using 2-dodecenoyl-CoA as substrate at pH 6.8.
For series [16], the system named is Mycobacterium tuberculosis. Kind of series: Antimycobacterial activity against Mycobacterium tuberculosis ATCC 27294. It counts as functional.
Another series deals with Plasmodium. Kind of series: Antiplasmodial activity against blood stage of Plasmodium. It counts as functional. The method in brief: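 P. falciparum K1 (chloroquine/pyrimethamine-resistant) culture with 3H-hypoxanthine incorporation read-out, run in duplicate. Assay medium held 15 μM hypoxanthine, parasitemia 0.4%, and compounds were incubated 48 h before 3H-hypoxanthine was added.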

In series [17] the test system is Plasmodium berghei. Nature of the series: microbe, parasite or virus in culture. Particulars: Huh-7.
The test system of series [18] is Plasmodium berghei. Kind of series: microbe, parasite or virus in culture. Conditions: ANKA, HepG2.

For the compound `COc1cc(C)c(C(=O)Oc2cc(C)c(C(=O)O)c(O)c2)c(O)c1` [EVERNIC ACID], the IC50 in series [1] stood at 170 µM; in series [2] it was 36.1 µM; in the series with KB it was 190 µM; in series [5], 10.7 µM; in the series with Plasmodium falciparum it was 142 µM; in series [6], 90 µM. The IC50 was more than 64 µM in the series on Escherichia coli, more than 100 µM in [8], more than 200 µM in series [9] and 77.3 µM in the series on Plasmodium berghei [10]. The Activity result in the series listed under Danio rerio [3] was “Toxic”; in the series listed under Danio rerio [11], “>= 40%”. In the series on Plasmodium berghei [4], the result was inactive. Further, the MTD in the series listed under Danio rerio [7] came out at 60.2 µM.
Regarding `COC(=O)/C(=C1/OC(=O)C(c2ccccc2)=C1O)c1ccccc1` [VULPINIC ACID], the IC50 is 90 µM in [1]; more than 140 µM in [2]; 20.5 µM in series [5]; 48.5 µM in the series with Plasmodium falciparum; 84 µM in series [6]; more than 64 µM in the series with Escherichia coli. Further, the IC50 in [8] is more than 100 µM; in series [9], more than 200 µM; in the series with Plasmodium berghei [10], 10.2 µM. Moreover, the result in the series on Plasmodium berghei [4] was Active. Moreover, it took 32 µM (≈ 10.3 µg/mL) to inhibit growth against Staphylococcus aureus (MIC). The compound also showed an MTD in the series filed under Danio rerio [7] of 15.5 µM. The Activity result is “Toxic” in the series listed under Danio rerio [12] and “>= 40%” in the series filed under Danio rerio [11].
As to `CC(=O)C1=C(O)C=C2Oc3c(C(C)=O)c(O)c(C)c(O)c3[C@@]2(C)C1=O` [(+)-USNIC ACID], the IC50 in series [1] was 190 µM; in [2], more than 200 µM; in [15], 190 µM; in series [5], more than 200 µM; in [6] it was 47 µM; in the series with Escherichia coli it was more than 64 µM. Also, the 50% inhibitory concentration (IC50) in series [8] is more than 100 µM; in [9] it was more than 200 µM; with Plasmodium berghei [10], 2.3 µM. In addition, the Activity result in the series filed under Danio rerio [13] is reported as “Non-toxic”. The outcome in the series with Plasmodium berghei [14] and in the series with Plasmodium berghei [4] was Active. Also, the MIC in [16] is 15.1 µM (≈ 5.2 µg/mL). In the series filed under Danio rerio [7], this compound yielded an MTD of 0.3 µM.
As to `COc1cc(C(=O)O)c2c(c1C)OC(=O)c1c(C)cc(O)c(C=O)c1O2` [PSOROMIC ACID], the IC50 in series [1] is more than 200 µM; in [2], 71.4 µM; in the series with KB it was 31.6 µM; in [5] it was 35.2 µM; in the series on Plasmodium falciparum, 29.2 µM; in [6], more than 200 µM. Also, the IC50 with Escherichia coli is more than 64 µM; in [8] it was more than 100 µM; in series [9], 183 µM; with Plasmodium berghei [10] it was 31.6 µM. In addition, the MIC in series [16] is 123 µM (≈ 44 µg/mL). The result in the series on Plasmodium berghei [4] was inactive. This compound also had an MTD in the series listed under Danio rerio [7] of 3.6 µM. Further, the Activity result in the series listed under Danio rerio [11] was “>= 40%”.
In the case of `COc1cc(NC(C)CCCN)c2ncccc2c1` (centres undefined) [PRIMAQUINE], the IC50 in the series on Plasmodium was 1.4 µM; with Plasmodium berghei [17] it was 7.5 µM; in the series on Plasmodium berghei [18], 7.5 µM.
